Active and inactive are the calls of the source. No cut-off for these calls is given here.
Assays:
[1] = system: NCI-H358; assay: Antiproliferative against human NCI-H358 cells after 5 days by Cell-Titer Glo assay; assay type: functional, cell-based; conditions: NCI-H358, 120 h
Outline: (§1)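 ATCC tumor lines were grown in their recommended media with 10% FBS and STR-authenticated. Cells were exposed to compound for the stated number of days. Viable cells were read by CellTiter-Glo endpoint. Inhibition was the ratio of treated to untreated wells, with cell-free wells set as 100% inhibition. The EC50 was taken from the dose response.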

[2] = system: NCI-H1975; assay: Antiproliferative against human NCI-H1975 cells after 5 days by Cell-Titer Glo assay; assay type: functional, cell-based; conditions: NCI-H1975, 120 h; outline: as §1
[3] = system: CWR22R; assay: Antiproliferative against human 22RV1 cells after 5 days by Cell-Titer Glo assay; assay type: functional, cell-based; conditions: 22Rv1, 120 h; outline: as §1
[4] = system: ZR-75-30; assay: Antiproliferative against human ZR-75-30 cells after 7 days by Cell-Titer Glo assay; assay type: functional, cell-based; conditions: ZR-75-30, 168 h; outline: as §1
[5] = system: NCI-H522; assay: Antiproliferative against human NCI-H522 cells after 5 days by Cell-Titer Glo assay; assay type: functional, cell-based; conditions: NCI-H522, 120 h; outline: as §1
[6] = system: IMR-32; assay: Antiproliferative against human IMR-32 cells after 7 days by Cell-Titer Glo assay; assay type: functional, cell-based; conditions: IMR-32, 168 h; outline: as §1
[7] = Antiproliferative against human TC71 cells after 7 days by Cell-Titer Glo assay; assay type: functional, cell-based; conditions: TC-71, 168 h; outline: as §1
[8] = molecular target: T1, Histone-lysine N-methyltransferase EHMT2 (Homo sapiens) (UniProt Q96KQ7); assay: Inhibition of G9a in human HT-1080 cells assessed as decrease in […] levels after 2 days by AlphaLisa assay; assay type: cell-based; conditions: time 2.0 day
T1 sequence (whole entry): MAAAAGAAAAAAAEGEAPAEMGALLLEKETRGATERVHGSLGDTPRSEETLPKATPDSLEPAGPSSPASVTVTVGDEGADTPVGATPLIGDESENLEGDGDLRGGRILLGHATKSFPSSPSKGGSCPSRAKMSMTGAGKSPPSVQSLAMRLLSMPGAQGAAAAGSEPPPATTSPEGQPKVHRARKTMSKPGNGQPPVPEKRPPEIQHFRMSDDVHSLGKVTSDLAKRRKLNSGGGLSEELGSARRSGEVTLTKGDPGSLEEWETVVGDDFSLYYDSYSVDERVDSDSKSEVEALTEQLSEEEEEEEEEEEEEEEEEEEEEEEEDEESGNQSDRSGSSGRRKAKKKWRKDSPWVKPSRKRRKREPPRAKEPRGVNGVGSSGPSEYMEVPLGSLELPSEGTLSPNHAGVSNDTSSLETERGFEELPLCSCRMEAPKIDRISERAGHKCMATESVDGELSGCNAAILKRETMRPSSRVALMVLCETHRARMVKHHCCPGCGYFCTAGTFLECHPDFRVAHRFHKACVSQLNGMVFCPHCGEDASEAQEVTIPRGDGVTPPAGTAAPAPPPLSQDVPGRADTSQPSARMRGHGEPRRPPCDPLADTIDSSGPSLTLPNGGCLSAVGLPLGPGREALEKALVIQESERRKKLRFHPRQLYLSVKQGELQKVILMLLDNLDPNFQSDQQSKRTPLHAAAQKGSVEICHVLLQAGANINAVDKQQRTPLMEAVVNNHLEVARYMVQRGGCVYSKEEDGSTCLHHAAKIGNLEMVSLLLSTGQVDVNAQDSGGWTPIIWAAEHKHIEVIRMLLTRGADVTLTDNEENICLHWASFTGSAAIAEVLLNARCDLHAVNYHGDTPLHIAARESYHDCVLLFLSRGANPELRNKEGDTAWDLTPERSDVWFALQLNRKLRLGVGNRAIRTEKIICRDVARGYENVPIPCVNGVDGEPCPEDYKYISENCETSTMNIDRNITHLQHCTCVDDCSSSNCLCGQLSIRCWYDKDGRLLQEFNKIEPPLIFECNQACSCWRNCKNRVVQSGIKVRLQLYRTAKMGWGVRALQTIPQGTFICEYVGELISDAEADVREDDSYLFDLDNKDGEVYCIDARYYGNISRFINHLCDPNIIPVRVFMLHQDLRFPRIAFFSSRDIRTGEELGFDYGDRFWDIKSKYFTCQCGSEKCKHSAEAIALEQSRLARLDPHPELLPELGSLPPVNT
Outline: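 HT-1080 cells treated 2 days with compound over a concentration range. Viability read by CellTiter-Glo; H3K9me2 measured by AlphaLISA and normalized to viability. % inhibition calculated relative to untreated cells set as 0%.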

[9] = system: U2OS; assay: Antiproliferative against human U2OS cells after 7 days by Cell-Titer Glo assay; assay type: functional, cell-based; conditions: 168 h; outline: as §1
[10] = system: HL-60; assay: Antiproliferative against human HL-60 cells after 5 days by Cell-Titer Glo assay; assay type: functional, cell-based; conditions: HL-60, 120 h; outline: as §1
[11] = system: PA-1; assay: Antiproliferative against human PA-1 cells after 7 days by Cell-Titer Glo assay; assay type: functional, cell-based; conditions: PA-1, 168 h; outline: as §1
[12] = system: RPMI-8226; assay: Antiproliferative against human RPMI-8226 cells after 5 days by Cell-Titer Glo assay; assay type: functional, cell-based; conditions: RPMI-8226, 120 h; outline: as §1
[13] = system: LN-229; assay: Antiproliferative against human LN-229 cells after 5 days by Cell-Titer Glo assay; assay type: functional, cell-based; conditions: LN-229, 120 h; outline: as §1
[14] = system: Calu-6; assay: Antiproliferative against human Calu-6 cells after 5 days by Cell-Titer Glo assay; assay type: functional, cell-based; conditions: Calu-6, 120 h; outline: as §1
[15] = molecular target: T1, Histone-lysine N-methyltransferase EHMT2 (Homo sapiens); assay: Inhibition of G9a in human PC-3 cells assessed as decrease in total H3 levels at 10 uM by In cell Western assay; assay type: cell-based
Outline: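 PC-3 cells (5,000/well) adhered overnight, then treated in triplicate with DMSO or compound over a concentration range for 72 h at 37 °C, 5% CO2. Cells fixed in 3% formaldehyde, blocked in 1% BSA and co-stained 4 h for H3K9me2 (1:500) and total H3 (1:1000). Fluorescent secondaries read by Odyssey: 800 nm H3K9me2, 700 nm total H3.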

[16] = system: L-363; assay: Antiproliferative against human L-363 cells after 5 days by Cell-Titer Glo assay; assay type: functional, cell-based; conditions: L-363, 120 h; outline: as §1
[17] = system: NCI-H2009; assay: Antiproliferative against human NCI-H2009 cells after 5 days by Cell-Titer Glo assay; assay type: functional, cell-based; conditions: NCI-H2009, 120 h; outline: as §1
[18] = system: KMS-11; assay: Antiproliferative against human KMS-11 cells after 5 days by Cell-Titer Glo assay; assay type: functional, cell-based; conditions: KMS-11, 120 h; outline: as §1
[19] = system: NCI-H929; assay: Antiproliferative against human NCI-H929 cells after 5 days by Cell-Titer Glo assay; assay type: functional, cell-based; conditions: NCI-H929, 120 h; outline: as §1
[20] = system: RS4-11; assay: Antiproliferative against human RS4-11 cells after 5 days by Cell-Titer Glo assay; assay type: functional, cell-based; conditions: RS4-11, 120 h; outline: as §1
[21] = system: MOLT-16; assay: Antiproliferative activity against human MOLT-16 cells at EC50 after 5 days by Cell-Titer-Glo assay; assay type: functional, cell-based; conditions: time 5.0 day; outline: as §1
[22] = system: MOLT-16; assay: Antiproliferative against human MOLT-16 cells after 5 days by Cell-Titer Glo assay; assay type: functional, cell-based; conditions: MOLT-16, 120 h; outline: as §1
[23] = system: NCI-H441; assay: Antiproliferative against human NCI-H441 cells after 5 days by Cell-Titer Glo assay; assay type: functional, cell-based; conditions: NCI-H441, 120 h; outline: as §1

Row | EC50 [1] | EC50 [2] | EC50 [5] | inhibition [8] | EC50 [9] | EC50 [10] | EC50 [12] | EC50 [14] | inhibition [15] | EC50 [17] | EC50 [19] | EC50 [20] | Compound | EC50 [3] | EC50 [4] | EC50 [6] | EC50 [7] | EC50 [11] | EC50 [13] | EC50 [16] | EC50 [18] | other results
1 | 4.3 µM | > 10 µM | 1.5 µM | Active | 0.5 µM | 6.5 µM | 5.1 µM | 1.5 µM | Active | 3.9 µM | 4.6 µM | 3.1 µM | COc1cc2c(NC3CCN(C(C)C)CC3)nc(C3CCCCC3)nc2cc1OCCCN1CCCC1 | 0.2 µM | 1.2 µM | > 10 µM | 0.6 µM | 0.2 µM | 0.5 µM | 3.9 µM | 4 µM | Activity [21]: Active; EC50 [22]: 0.2 µM; EC50 [23]: 8.7 µM
2 | > 10 µM | > 10 µM | > 10 µM | Active | > 10 µM | > 10 µM | > 10 µM | > 10 µM | inactive | > 10 µM | > 10 µM | > 10 µM | COc1cc2c(cc1OCCCN1CCCC1)N=C(N)C21CCC1 | > 10 µM | > 10 µM | > 10 µM | > 10 µM | > 10 µM | > 10 µM | > 10 µM | > 10 µM | Activity [21]: inactive; EC50 [22]: > 10 µM; EC50 [23]: > 10 µM

— ChEMBL document CHEMBL5674869, “The Histone Methyltransferase Inhibitor A-366 Uncovers a Role for G9a/GLP in the Epigenetics of Leukemia” (PLoS One, 2015)
